Screening results (PubChem BioAssay)
CSN deneddyl inh: CSN deneddylation inhibition. inhibition, % at 12.5 µM. hit rate 0.38% among 360,000. Purified CSN, SCF-Nedd8-OG deneddylation, fluorescence polarization. Q92905. AID 651999;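 active = pattern-corrected inhibition above about 35%, with an unprinted fluorescence ratio check between 0.5 and 1.5, limit read from the data, passing the limit was not always enough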;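 note: 0% = enzyme with substrate and 100% = substrate without enzyme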
Target sequence (Q92905 whole entry, looked up, one chain of several): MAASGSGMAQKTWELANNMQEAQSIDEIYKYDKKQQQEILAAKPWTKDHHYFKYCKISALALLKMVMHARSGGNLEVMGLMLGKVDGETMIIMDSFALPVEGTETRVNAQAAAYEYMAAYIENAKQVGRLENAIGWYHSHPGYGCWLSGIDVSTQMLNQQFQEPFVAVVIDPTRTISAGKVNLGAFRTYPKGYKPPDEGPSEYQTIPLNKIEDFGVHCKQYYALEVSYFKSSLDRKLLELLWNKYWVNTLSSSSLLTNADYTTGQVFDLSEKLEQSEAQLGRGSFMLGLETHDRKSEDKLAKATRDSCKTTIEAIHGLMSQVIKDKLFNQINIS
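Assay system: purified human Csn5 enzyme expressed in HEK293T cells; Input: 0.24 nM Csn5 enzyme, final concentration; Reagent: 10 nM SCFSkp2-Nedd8OG; Compound dosing: 12.5 µM single point; Times: reaction 90 min, room temperature; Technique: fluorescence polarization readout.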
DNMT1 block: DNMT1 (human) enzyme inhibition | P26358 | DNMT1 molecular beacon, Hinp1I cleavage, fluorescence | inhibition (reported as % activation of signal), % at 10 µM | hit rate 0.83% among 360,000
LMPTP inh: blocks human LMPTP phosphatase; P24666; recombinant LMPTP-A, OMFP fluorogenic substrate, fluorescence intensity; inhibition, % at 20 µM; hit rate 0.22% among 360,000;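 active = compounds that cut the enzyme signal by at least half of the control window in the single-dose screen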;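 note: plate controls were DMSO wells with enzyme plus substrate for no effect and substrate without enzyme for full effect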
Target sequence (P24666 whole entry, looked up): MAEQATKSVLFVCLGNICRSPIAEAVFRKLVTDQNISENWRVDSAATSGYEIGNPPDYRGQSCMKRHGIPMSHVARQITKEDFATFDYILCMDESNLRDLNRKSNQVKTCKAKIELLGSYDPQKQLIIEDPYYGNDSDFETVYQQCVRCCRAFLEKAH
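test system = LMPTP-A | amount = 0.625 nM LMPTP-A final | reagent = fluorogenic phosphatase substrate OMFP at 400 µM final | incubation = 50 min at room temperature | benchmarks = no-enzyme low control, uninhibited high control | medium = Bis-Tris pH 6.0, DTT, detergent | signal = fluorescence intensity of OMFP turnover product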
SUMO1-SIM PPI: SUMO1-SIM interaction modulation. P63165. SUMO1 binding to a labelled peptide, TR-FRET, 1 h. inhibition, % at 20 µM. hit rate 0.33% among 360,000. AID 602429; in the data active = inhibition above about 37%
STEP block: blocks human striatal-enriched tyrosine phosphatase; recombinant STEP, OMFP fluorogenic substrate, fluorescence; P54829; AID 588621; inhibition, % at 20 µM; hit rate 0.25% among 360,000;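 active = inhibition at 20 µM, scaled per plate between control wells, above about 37%, limit read from the data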;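 note: 0% = DMSO with enzyme and substrate and 100% = substrate only without enzyme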
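System: STEP (striatal-enriched tyrosine phosphatase) enzyme, cell-free; medium: Bis-Tris pH 6.0 buffer with DTT, detergent; dosing: 20 µM, 1% DMSO; times: reaction 20 min, ambient temperature; detection: fluorescence, 480/540 nm; read-out basis: normalized % inhibition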
Scp-1 inhibitor: inhibitors of human Scp-1 phosphatase. Q9GZU7. Recombinant Scp1, phosphopeptide, malachite green phosphate absorbance. inhibition, % at 20 µM. hit rate 0.88% among 340,000;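 active = inhibition above about 50% at 20 µM, limit read from the data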;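 note: plate controls were DMSO wells with enzyme for no effect and wells lacking enzyme for full effect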
Target sequence (Q9GZU7 76-261 limits assumed): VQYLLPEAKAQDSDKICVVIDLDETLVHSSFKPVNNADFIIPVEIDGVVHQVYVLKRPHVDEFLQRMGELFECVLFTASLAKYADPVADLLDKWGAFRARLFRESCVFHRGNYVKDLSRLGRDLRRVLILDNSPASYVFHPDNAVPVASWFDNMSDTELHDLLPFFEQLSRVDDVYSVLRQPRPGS
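Assay system: SCP-1 catalytic fragment, aa 76-261 | Buffer or medium: Tris acetate buffer pH 5.5 with MgCl2 and Tween-20 | Compound: One concentration, 20 µM, with 1.0% DMSO | Also added: Phospho 17-mer peptide substrate | Signal: Absorbance at 630 nm | Incubation: 45 min enzyme reaction at room temperature | Measure: % inhibition of SCP-1 phosphate liberation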
CSN deneddyl val: validation of inhibitors of human CSN-mediated cullin deneddylation; shares compounds with CSN deneddyl inh; Csn5 deneddylation of SCF-Nedd8OG, fluorescence polarization, 90 min; hit rate 62% among 540; inhibition, % at 16.6 µM;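 note: 0% = DMSO with enzyme and 100% = no enzyme wells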
MMP2 cntr CSN: MMP-2 (human) inhibition, counter-screen for CSN hits; shares compounds with CSN deneddyl inh; recombinant MMP-2, FRET substrate fluorescence, 60 min; inhibition, % at 16.6 µM; hit rate 33% among 540;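 active = corrected plate-normalized z-score of 5 or more, or -5 or less, or inhibition of 15% or more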;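 note: plate controls were DMSO wells with enzyme for no effect and buffer wells lacking MMP-2 for full effect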
Thrombin counter: counter-screen for CSN deneddylation inhibitors: bovine thrombin inhibition | shares compounds with CSN deneddyl inh | inhibition, % at 16.6 µM | bovine thrombin cleavage of Ub4-pepOG, fluorescence polarization | AID 720656 | hit rate 49% among 540;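 active = inhibition at or above a set limit, with a fluorescence interference ratio between 0.5 and a set maximum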
An asterisk follows results filed as active; x = no result given; ! = not confirmed by another sample. A selection: hits, their analogues and other compounds. The true share with any hit is near 2%. Cut-off read from the data, not from the text of the source, unless noted: active = inhibition above about 50%; inactive = the rest.

SMILES	CSN deneddyl inh	DNMT1 block	LMPTP inh	SUMO1-SIM PPI	STEP block	Scp-1 inhibitor	CSN deneddyl val	MMP2 cntr CSN	Thrombin counter
Cc1ccc(-c2csc(NC(=O)/C=C/c3ccco3)c2C(=O)O)cc1	42.2*	43.6	-0.9	-5.1	0.1	7.9	66.7*	7.5	-0.1
CC1=CN2C(=N)/C(=C/c3ccc([N+](=O)[O-])o3)C(=O)N=C2S1	102.3*	26.6	4.4	-3.5	-6.2	20.2	52.0*	10.0	91.5*
COc1cc(/C=C2/C(=O)NN(c3ccc(Cl)cc3)C2=O)cc(Br)c1O	44.9*	47.8	65.3*	74.5*	83.2*	35.0	-15.6	7.4	22.8*
COc1ccc(OC)c(NC(=O)COC(=O)c2c3c(nc4ccccc24)CCCC3)c1	3.6	-12.6	4.2	3.5	9.6	-0.3	x	x	x
CCN(Cc1ccc(Cl)s1)C(=O)c1cccc(OCc2c(C)noc2C)c1	-5.7	-2.9	1.0	0.7	-0.3	-2.4	x	x	x
COc1ccccc1NC(=O)CSc1nccn1Cc1ccccc1	-1.6	-0.6	0.4	-0.3	-0.8	-4.8	x	x	x
O=C(NCc1cc(C(F)(F)F)ccc1Cl)c1cccc2c1C(=O)c1ccc(N3CCC(N4CCCCC4)CC3)cc1S2(=O)=O	81.6*	7.3	21.0	64.2*	1.1	x	-38.4	-18.0	45.6*
CCCCCCCCCCCCCCCC(O)C(N)CO (stereo not drawn)	53.2*	-65.7	-1.0	13.1	1.5	-8.8	-17.8	1.4	0.2
CCCCNC1=CC(=O)C(=O)c2ccccc21	48.0*	-4.4	3.2	-9.2	5.1	-0.8	86.7*	3.5	0.4
CC(=O)NN1C(=O)/C(=C\c2ccc(O)cc2)SC1=S	95.7*	-0.5	1.3	-63.9	6.0	-2.7	39.0	-4.8	73.2*
Cc1ccc(/C=C2\SC(=S)N(CC3CCCO3)C2=O)o1 (stereo not drawn)	73.8*	-5.8	2.7	-19.2	2.7	7.4	102.7*	32.8*	34.2*
Cc1cccc(C)c1NC(=O)CN(C1CCCCC1)S(C)(=O)=O	-5.4	0.9	-1.9	2.1	-1.4	5.8	x	x	x
N#Cc1cnn(Cc2ccc(Cl)cc2)c1N	1.3	9.6	-0.1	-0.2	-0.8	2.3	x	x	x
O=c1[nH]c(Nc2ccc(F)cc2)cc2ccccc12	35.3*	48.5	9.3	32.5	9.5	-2.2	73.4*	8.5	-33.6
O=[N+]([O-])c1ccccc1S(=O)(=O)Nc1ccc2c(c1)OCCO2	1.1	0.7	-0.1	-8.7	0.2	-0.6	x	x	x
Cn1c(-c2ccc(C=O)s2)nc2c3ccccc3c3ccccc3c21	46.6*	-14.3	4.2	7.3	2.9	18.1	x	-18.1	-72.1
Cc1nn(Cc2ccc(Cl)cc2)c(C)c1NC(=O)c1cc(-c2ccc3c(c2)OCO3)on1	0.1	38.7	3.2	1.0	-0.4	-1.1	x	x	x
CC(=O)c1ccc(NC(=O)c2ccc(-n3cnnn3)cc2)cc1	2.6	0.5	0.4	8.4	-3.4	3.6	x	x	x
CCN1/C(=C/c2ccc3cc(C)cc(C)c3[n+]2CC)Sc2cc(C)ccc21	81.0*	-33.8	48.0*	-40.6	4.5	31.8	16.0	64.3*	22.8*
CCN1/C(=C\c2ccc3cc(C)ccc3[n+]2CC)Sc2cc(C)c(C)cc21	65.6*	-7.6	44.3	-50.7	0.8	12.8	40.1	19.9*	113.2*
COC(=O)c1cc2c(=O)c3ccccc3oc2nc1/C=C/N(C)C	77.1*	0.6	4.6	-40.4	-0.1	-15.4	94.7*	-1.7	28.2*
COc1ccccc1/C=C/C=N/n1c(-c2n[nH]c3c2CCC3)n[nH]c1=S	-2.8	-4.1	0.9	-6.1	3.0	-5.0	x	x	x
Cc1cc(-c2csc(NC(=O)c3ccc(=O)[nH]c3)n2)c(C)n1Cc1ccco1	39.6*	74.3*	62.7*	78.1*	10.6	-9.0	98.4*	8.0	-0.8
O=C(NC1CC1)c1cc2c(F)cccc2s1	-0.7	3.0	0.7	-6.3	-1.6	2.7	x	x	x
CCCCc1nc2sc3c(=O)[nH]c(=S)[nH]c3c2c2c1CCC2	4.5	1.1	-1.4	3.7	2.9	-0.7	x	x	x
SMILES	CSN deneddyl inh	DNMT1 block	LMPTP inh	SUMO1-SIM PPI	STEP block	Scp-1 inhibitor	CSN deneddyl val	MMP2 cntr CSN	Thrombin counter
CCOC(=O)C1=C(C)NC(=NC)SC1c1ccccc1 (stereo not drawn)	1.5	-1.2	-0.2	-3.3	4.3	1.6	x	x	x
COc1ccc(C(=O)Nc2ccccc2C(=O)NC(Cc2ccc(O)cc2)C(=O)NNC(=O)c2ccccc2)cc1 (stereo not drawn)	-2.7	-8.3	0.3	-2.2	-1.8	-6.8	x	x	x
Cc1sc2nc3c4ccccc4c(NCc4ccco4)nn3c(=O)c2c1C	63.7*	0.6	5.2	75.1*	-1.4	-5.2	101.9*	6.6	6.6
CCCc1nc2c(=O)n(C)c(=O)nc-2n(C)n1	76.4*	96.8*	71.5*	27.3	75.6*	-7.4	-10.3	4.6	-27.9
O=C(COc1ccc(Cl)c2cccnc12)N1CCOCC1	-1.2	6.4	-0.6	-5.1	-0.9	-5.0	x	x	x
Cc1cc2nc3s/c(=C/c4ccc(-c5ccccc5C(=O)O)o4)c(=O)n3c2cc1C	99.1*	45.3	7.5	16.1	24.0	97.8*	-18.9	-1.9	64.0*
CCN1CCN(Cc2ccc(NC(=O)c3ccc(C)c(NC(=O)c4c[nH]c5cc(C(F)(F)F)ccc5c4=O)c3)cc2C(F)(F)F)CC1	78.4*!	0.0	1.1	-76.4	15.7	1.6	90.1*	9.3	3.7
O=S(=O)(c1ccc2ccccc2c1)N1CCCCCC1	-4.9	-3.8	1.5	-1.2	-0.2	-13.3	x	x	x
COC(=O)c1ccc(-c2ccco2)n1Cc1nc(-c2ccc(OC)c(OC)c2)oc1C	3.9	-2.7	2.1	3.3	2.9	-12.4	x	x	x
O=C(Nc1cccc(-c2cnc3ccccc3n2)c1)c1cccc(NC(=O)c2ccco2)c1	41.3*	-1.8	1.9	37.9	-2.7	-3.5	x	0.8	16.9*
